# High-throughput results (PubChem BioAssay)
# CYP2C9 inhib – inhibitors of human CYP2C9; P11712; CYP2C9 Supersomes, luciferin-H conversion, luminescence; inhibition, % at 5 µM; hit rate 20% among 96,000; AID 777;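 active = blocking of liver enzyme CYP2C9 beyond about 50% at 5 µM, limit read from the data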
# Target sequence (P11712 whole entry, looked up): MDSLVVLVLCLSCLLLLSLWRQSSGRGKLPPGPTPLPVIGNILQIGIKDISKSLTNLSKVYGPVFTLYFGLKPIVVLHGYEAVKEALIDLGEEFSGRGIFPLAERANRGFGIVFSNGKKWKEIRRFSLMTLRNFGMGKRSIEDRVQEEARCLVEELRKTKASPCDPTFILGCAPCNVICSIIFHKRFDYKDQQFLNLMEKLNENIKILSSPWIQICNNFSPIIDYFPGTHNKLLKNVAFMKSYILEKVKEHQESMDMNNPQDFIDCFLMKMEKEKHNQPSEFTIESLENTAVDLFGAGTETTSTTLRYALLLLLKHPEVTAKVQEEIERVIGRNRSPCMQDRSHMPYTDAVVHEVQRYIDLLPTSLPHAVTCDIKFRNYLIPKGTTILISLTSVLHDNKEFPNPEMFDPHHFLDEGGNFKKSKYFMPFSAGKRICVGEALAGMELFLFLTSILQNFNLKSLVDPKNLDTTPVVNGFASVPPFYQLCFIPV
# Ecoli tolC – E. coli tolC mutant growth inhibition. E. coli BW25113 tolC mutant growth, OD615. growth inhibition, % at 10 µM (by protocol). AID 573. hit rate 2.2% among 65,000;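 active = growth inhibition at or above a cutoff equal to the mean over every tested compound plus 3 SD, cut at about 60% in these data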;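 also: growth measured after 20 h incubation at 37 °C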
#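 test system = E. coli BW25113 ΔtolC::kan bacteria | medium = LB with kanamycin 50 µg/mL | signal = OD at 615 nm | schedule = 37 °C, 20 h exposure | evaluation = % inhibition of E. coli growth | compound dosing = one dose of 10 µM final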
# CYP2C9 act – CYP2C9 (human) activation; recombinant CYP2C9, luciferin-H conversion, luminescence; stronger effect = higher value; factor 1 = untreated enzyme, 0 = blocked; hit rate 1.4% among 96,000; activation factor at 5 µM; P11712;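 active = activation factor of 2 or more for CYP2C9 at a 5 µM dose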;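 also: 0 = sulfaphenazole-blocked wells and 1 = vehicle-only wells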
# Ecoli WT expand – growth inhibitors of E. coli BW25113 wild type; OD600 absorbance; growth inhibition, % at 100 µM; hit rate 0.15% among 98,000; AID 710;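 active = growth inhibition above about 50% at one test dose, limit read from the data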;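 also: growth measured after 20 h incubation at 37 °C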
# CYP2C19 act – increases human CYP2C19 enzyme activity. P33261. recombinant CYP2C19, luciferin-H EGE luminescence; stronger effect = higher value; 0 = fully inhibited enzyme, 1 = untreated enzyme. activation factor at 5 µM. 96,000 tested, under 10 active;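 active = activation factor of at least 2 at 5 µM in the primary screen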;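 also: 0 = wells with 2.5 mM tranylcypromine and 1 = vehicle-only wells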
# CYP2C19 inh – blocks human cytochrome P450 2C19. CYP2C19 Supersomes, luciferin-H EGE luminescence, 30 min. inhibition, % at 5 µM. hit rate 21% among 96,000;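 active = CYP2C19 inhibition above a set limit at 5 µM in the primary screen, cut at about 50% in these data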;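 also: plate controls were negative control wells for no effect and 2.5 mM tranylcypromine positive control for full effect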
# Starred values were filed as active, the others as inactive; . = no result shown. Compounds with a hit are over-represented: about 29% of the library has one in this group of screens.
SMILES,CYP2C9 inhib,Ecoli tolC,CYP2C9 act,Ecoli WT expand,CYP2C19 act,CYP2C19 inh
Cc1ccc(S(=O)(=O)N2Cc3ccccc3CC2C(=O)Nc2ccc3c(c2)OCO3)cc1 (stereo not drawn),97*,.,0,-13,0,98*
Cc1ccccc1C(=O)Nc1cccc(NC(=O)c2ccc(-c3ccc(Br)cc3)o2)c1,56*,.,0.4,-9,0.8,18
Cc1nc(N2CCN(c3ccccc3)CC2)nc2c1C(=O)CC(c1ccccc1)C2 (stereo not drawn),83*,6,0.2,-14,0.6,42
CC(C(=O)NC1CCCc2ccccc21)N1CCN(Cc2ccc3c(c2)OCO3)CC1 (stereo not drawn),0,-7,1,5,0.9,10
C/C=C/c1ccc(OCCCCN2C(=O)NC(C)(C)C2=O)c(OC)c1,22,14,0.8,2,0.7,33
Cc1ccc(N2CC(C(=O)NCCC(C)C)CC2=O)cc1 (stereo not drawn),.,-11,.,7,.,.
CCCNC(=O)NC(=O)CSc1ccc2c(c1)OCCO2,3,.,1,11,0.2,76*
COc1ccc(-c2noc(Cc3ccc(Cl)cc3)n2)cc1OC,39,63*,0.6,-12,0.9,13
O=c1c2c(nc3c(-c4ccc(Cl)cc4)c[nH]n13)CCCC2,-3,100*,1,-2,1.2,-16
Cc1ccc(S(=O)(=O)c2ccc(C)cc2)cc1,-54,.,1.5,2,0.7,29
COc1ccc2c(=O)c3c(=O)n(Cc4ccco4)c(-c4ccco4)nc3oc2c1,47,.,0.5,-11,1,1
CCc1nc(SCC(=O)N2CCc3ccccc32)c2oc3ccccc3c2n1,.,-23,.,.,.,.
COC(=O)c1ccccc1NC(=O)COC(=O)c1cccnc1,40,22,0.6,-10,0.5,50
Cc1cc(C)nc(SCc2nnc(SCC(N)=O)n2Cc2ccco2)n1,-4,.,1,-5,1,2
Cc1cc(C)n2nc(SCC(=O)N/N=C/c3ccc(F)cc3)nc2n1,-3,.,1,8,0.8,25
O=C(COC(=O)c1cc[n+]([O-])cc1)Nc1ccc2c(c1)OCCO2,9,-13,0.9,6,0.9,5
CC(/C=N\NC(=O)Cn1c(C)nc2ccccc21)=C\c1ccccc1,-9,.,1.1,-1,1,5
COc1ccc(-c2noc(CN3CCN(c4ccccc4)CC3)n2)cc1,23,8,0.8,-4,0.8,21
O=C(Cn1c(=O)oc2ccccc21)Nc1ccc(S(=O)(=O)N2CCCCC2)cc1,10,-6,0.9,-8,1,-2
O=C(CCCc1nc(-c2ccc(Cl)cc2)no1)N1CCOCC1,.,-7,.,2,.,.
CCC(C)NC(=O)c1c(C)cc(=O)oc1C (stereo not drawn),-21,-8,1.2,5,1.1,-13
CCN(CC)C(=O)CSc1nc(N)c2c3c(sc2n1)CC(C)CC3 (stereo not drawn),54*,.,0.5,-3,0.4,56*
CCOc1ccc2nc(NC(=O)C3CCN(c4cnccn4)CC3)sc2c1,-4,-12,1,-6,1,-4
COc1ccc(N(CC(=O)O)S(=O)(=O)c2cccnc2)cc1,-23,-21,1.2,1,1.2,-20
CCC1CCCCN1C(=O)CSc1nnc(-c2ccco2)o1 (stereo not drawn),.,-1,.,-1,.,.
SMILES,CYP2C9 inhib,Ecoli tolC,CYP2C9 act,Ecoli WT expand,CYP2C19 act,CYP2C19 inh
CCSc1nc2ccccc2n1CC(N)=O,.,-17,.,-11,.,.
Cc1cc(NCCCn2ccnc2)n2c(nc3ccccc32)c1C#N,83*,-9,0.2,-6,0.2,77*
O=C(CN1CCC(C(O)(c2ccccc2)c2ccccc2)CC1)Nc1ccccc1,78*,.,0.2,8,0.9,9
Cc1cc(NC(=O)COC(=O)C(Nc2ccc(C(F)(F)F)cc2Cl)C(C)C)no1 (stereo not drawn),52*,91*,0.5,1,0.4,57*
CC(=O)Cn1c(N2CCC(Cc3ccccc3)CC2)nc2c1c(=O)[nH]c(=O)n2C,16,7,0.8,-1,0.5,50*
O=C(NCc1ccc(F)cc1)c1ccc(CS(=O)(=O)Cc2ccccc2F)o1,-8,-16,1.1,3,0.7,30
COc1ccc(C)cc1S(=O)(=O)N1CCN(Cc2ccccc2)CC1,90*,11,0.1,9,0,96*
CCC(C)N(CCNC(=O)CC1Oc2ccc(C)cc2NC1=O)C1CCCCC1 (stereo not drawn),3,-9,1,2,0.9,8
CC1=NN(c2nc(-c3ccc(F)cc3)cs2)C(=O)C1,27,.,0.7,-4,0.9,7
O=C(Cn1nnc(-c2cccc(C(F)(F)F)c2)n1)N1CCCCCC1,-325,.,4.2*,-1,0.4,57*
O=C(Nc1cc2c(cc1Br)OCCO2)c1cccs1,21,.,0.8,1,0.4,57*
COc1ccc(S(=O)(=O)N(CC(=O)NC2CC2)c2ccc(C)cc2)cc1OC,13,-4,0.9,-4,0,99*
Cn1cnc([N+](=O)[O-])c1Sc1ncccc1N,6,.,0.9,16,1,1
O=c1[nH]c2ccccc2n1CCCOc1ccccc1,5,22,1,-4,0.2,82*
c1cc2c(c(NCc3ccncc3)c1)CCCC2,82*,13,0.2,12,0,97*
CCOC(=O)C(Cc1c[nH]c2ccccc12)NC(=O)CNC(C)=O (stereo not drawn),5,-26,0.9,2,1,2
CCC(CC)n1[nH]c(=O)cc1N,.,4,.,-3,.,.
NC(=O)C1CCN(C(=O)c2ccc(Oc3ccccc3)cc2)CC1,56*,.,0.4,1,0.9,13
CCC(C(=O)NCc1ccco1)N(C(=O)CNS(=O)(=O)c1ccccc1)c1ccc(OC)cc1 (stereo not drawn),10,.,0.9,-2,0.7,34
Cc1ccc(C)n1Cc1ccc(C(=O)O)cc1,5,3,0.9,2,1,-3
CCn1c(SCc2nc(-c3ccccc3)no2)nc2ccccc21,-2,21,1,-6,0.1,88*
CCN(CC)S(=O)(=O)c1ccc(C(=O)Nc2cccc(C)c2)cc1,55*,.,0.5,-1,0.4,55*
CN1C(=O)C2(N=c3ccccc3=N2)c2ccccc21,80*,6,0.2,-2,0.8,18
CCN1CCN(C(c2cc(OC)c(OC)c(OC)c2)c2nnnn2C(C)C)CC1 (stereo not drawn),-6,-4,1.1,0,0.9,7
COc1ccc(CNc2nc3ccccc3n2Cc2ccccc2)cc1OC,66*,.,0.3,-4,0.5,53*
CCOc1ccc(NC(=O)Nc2ccc3c(c2)nnn3C)cc1,-23,-5,1.2,-26,1.2,-24
Cc1csc2ncc(C(=O)Nc3ccccc3Cl)c(=O)n12,.,5,.,.,.,.
